We go through 13 molecules from ChEMBL document CHEMBL4346673, “Synthesis and biological evaluation of pyridazinone derivatives as selective COX-2 inhibitors and potential anti-inflammatory agents” (Eur J Med Chem, 2019).

Data set [1] addresses Prostaglandin G/H synthase 1 (Homo sapiens, UniProt P23219). Nature of the data set: Inhibition of human COX1 assessed as reduction in PGF2alpha production using arachidonic acid as substrate preincubated with enzyme for 10 mins followed by substrate addition by ELISA. The data set is classed as single protein.
Data set [2] concerns Rattus norvegicus. Nature of the data set: Antiinflammatory activity against carrageenan induced albino Sprague-Dawley rat paw edema model assessed as paw edema at 10 mg/kg, po pretreated for 1 hr followed by carrageenan challenge and measured at 1 hr post-carrageenan injection (reference value: 30.3%). Format: functional.
In data set [3] the test system is Rattus norvegicus. Nature of the data set: Antiinflammatory activity against carrageenan induced albino Sprague-Dawley rat paw edema model assessed as paw diameter at 10 mg/kg, po pretreated for 1 hr followed by carrageenan challenge and measured at 4 hrs post-carrageenan injection (reference value: 4.88 +/- 0.1 mm). The data set is classed as functional.
Data set [4] has as its system Rattus norvegicus. Nature of the data set: Antiinflammatory activity against carrageenan induced albino Sprague-Dawley rat paw edema model assessed as paw edema at 10 mg/kg, po pretreated for 1 hr followed by carrageenan challenge and measured at 3 hrs post-carrageenan injection (reference value: 38.4%). Format: functional.
Data set [5] concerns Rattus norvegicus. Nature of the data set: Antiinflammatory activity against carrageenan induced albino Sprague-Dawley rat paw edema model assessed as paw diameter at 10 mg/kg, po pretreated for 1 hr followed by carrageenan challenge and measured at 2 hrs post-carrageenan injection (reference value: 4.72 +/- 0.08 mm). Format: functional.
The test system of data set [6] is Rattus norvegicus. Nature of the data set: Antiinflammatory activity against carrageenan-induced albino Sprague-Dawley rat paw edema model assessed as paw edema at 10 mg/kg, po pretreated for 1 hr followed by carrageenan challenge and measured at 2 hrs post-carrageenan injection (reference value: 36.4%). The data set is classed as functional.
Data set [7] has as its system Rattus norvegicus. Nature of the data set: Antiinflammatory activity against carrageenan induced albino Sprague-Dawley rat paw edema model assessed as paw diameter at 10 mg/kg, po pretreated for 1 hr followed by carrageenan challenge and measured at 3 hrs post-carrageenan injection (reference value: 4.79 +/- 0.1 mm). The data set is classed as functional.
In data set [8] the test system is Rattus norvegicus. Nature of the data set: Antiinflammatory activity against carrageenan induced albino Sprague-Dawley rat paw edema model assessed as paw edema at 10 mg/kg, po pretreated for 1 hr followed by carrageenan challenge and measured at 4 hrs post-carrageenan injection (reference value: 41%). The data set is classed as functional.
The test system of data set [9] is Rattus norvegicus. Nature of the data set: Antiinflammatory activity against carrageenan-induced albino Sprague-Dawley rat paw edema model assessed as paw diameter at 10 mg/kg, po pretreated for 1 hr followed by carrageenan challenge and measured immediately after carrageenan injection (reference value: 3.46 +/- 0.08 mm). Format: functional.
For data set [10], the system named is Rattus norvegicus. Nature of the data set: Antiinflammatory activity against carrageenan-induced albino Sprague-Dawley rat paw edema model assessed as paw diameter at 10 mg/kg, po pretreated for 1 hr followed by carrageenan challenge and measured at 1 hr post-carrageenan injection (reference value: 4.51 +/- 0.09 mm). The data set is classed as functional.
The nature of data set [11]: Ulcerogenicity in albino rat assessed as severity of gastric lesions at 10 mg/kg, po administered as single dose after 18 hrs of starvation challenge and measured after 4 hrs. The data set is classed as toxicity, organism-based. Particulars: in vivo. In a few lines:
(§1)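 Adult male albino rats fasted 18 h, then dosed orally at 10 mg/kg (saline control, reference drugs); six rats per group. Killed 4 h after treatment. Stomachs removed and examined macroscopically for hyperemia, single or multiple lesions, erosion, ulcer or perforation. Number of ulcers and occurrence of hyperemia recorded.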

Data set [12] in a line: Ulcerogenicity in albino rat assessed as gastric lesions at 10 mg/kg, po administered as single dose after 18 hrs of starvation challenge and measured after 4 hrs. Format: toxicity, organism-based. To be noted: in vivo. In a few lines:
as §1

Data set [13] can be described thus: Ulcerogenicity in albino rat assessed as mild hyperemia without ulceration at 10 mg/kg, po administered as single dose after 18 hrs of starvation challenge and measured after 4 hrs. The data set is classed as toxicity, organism-based. To be noted: in vivo. In a few lines:
as §1

Sequence of Prostaglandin G/H synthase 1 (P23219 whole entry): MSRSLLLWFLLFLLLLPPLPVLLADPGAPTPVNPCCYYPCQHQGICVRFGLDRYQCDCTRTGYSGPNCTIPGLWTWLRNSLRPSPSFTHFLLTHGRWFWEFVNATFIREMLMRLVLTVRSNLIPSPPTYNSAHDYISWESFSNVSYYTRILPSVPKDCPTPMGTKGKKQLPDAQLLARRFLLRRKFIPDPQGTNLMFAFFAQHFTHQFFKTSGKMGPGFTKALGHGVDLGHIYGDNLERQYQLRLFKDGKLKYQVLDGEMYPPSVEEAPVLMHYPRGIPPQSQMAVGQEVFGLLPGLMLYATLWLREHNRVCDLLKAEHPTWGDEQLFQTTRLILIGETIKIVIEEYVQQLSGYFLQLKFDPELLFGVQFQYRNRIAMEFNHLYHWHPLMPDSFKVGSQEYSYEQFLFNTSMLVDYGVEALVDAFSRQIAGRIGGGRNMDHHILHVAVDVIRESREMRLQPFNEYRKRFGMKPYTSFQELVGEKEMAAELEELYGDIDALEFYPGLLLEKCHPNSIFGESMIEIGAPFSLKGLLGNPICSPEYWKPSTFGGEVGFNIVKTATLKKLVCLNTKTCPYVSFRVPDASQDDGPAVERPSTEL

As to `COc1ccccc1/C=C/C1=NN(c2ccc(F)cc2)C(=O)CC1`, the half-inhibitory concentration (IC50) in data set [1] turned out to be 540 nM.
For the molecule `Cc1cccc(/C=C/c2ccc(=O)n(-c3ccc(F)cc3)n2)c1`, in [1], the IC50 came to 240 nM.
With `Cc1cccc(/C=C/C2=NN(c3ccc(F)cc3)C(=O)CC2)c1`, the IC50 in data set [1] was determined as 210 nM.
On to `COc1ccc2c(c1)c(CC(=O)O)c(C)n2C(=O)c1ccc(Cl)cc1` [INDOMETHACIN], for which the Activity in the data set on Rattus norvegicus [2] was found to be 12.3%; in the data set on Rattus norvegicus [3] it was 3.73 mm; in the data set on Rattus norvegicus [4], 9.4%; in the data set on Rattus norvegicus [5], 3.85 mm; in the data set with Rattus norvegicus [6], 10.3%; in the data set with Rattus norvegicus [7], 3.81 mm. Further, the figures for the Activity in the data set on Rattus norvegicus [8], in the data set on Rattus norvegicus [9] and in the data set with Rattus norvegicus [10] were 8%, 3.49 mm and 3.92 mm, respectively. In addition, the UI in data set [11] stood at 12.4; in data set [12], 8.3.
On to `COc1ccccc1/C=C/c1ccc(=O)[nH]n1`, for which, in [1], the IC50 was 530 nM.
On to `Cc1ccc(-c2cc(C(F)(F)F)nn2-c2ccc(S(N)(=O)=O)cc2)cc1` [CELECOXIB], for which the Activity amounted to 12.9% with Rattus norvegicus [2]; 3.78 mm with Rattus norvegicus [3]; 10% in the data set on Rattus norvegicus [4]; 3.88 mm in the data set on Rattus norvegicus [5]; 11.4% with Rattus norvegicus [6]; 3.83 mm in the data set with Rattus norvegicus [7]. Further, the Activity in the data set with Rattus norvegicus [8] is 8.6%; in the data set with Rattus norvegicus [9], 3.48 mm; with Rattus norvegicus [10], 3.93 mm. The UI in data set [11] was found to be 6.2; in data set [12] it was 2.7.
Consider `COc1ccccc1/C=C/c1ccc(=O)n(-c2ccccc2)n1`, for which the IC50 in [1] was 460 nM.
`O=C1CCC(/C=C/c2cccnc2)=NN1`: the Activity in the data set on Rattus norvegicus [2] is given as 11%; in the data set on Rattus norvegicus [3], 3.78 mm; in the data set with Rattus norvegicus [4], 7.9%; with Rattus norvegicus [5], 3.86 mm; in the data set on Rattus norvegicus [6] it was 9.3%; in the data set on Rattus norvegicus [7], 3.81 mm. The Activity in the data set on Rattus norvegicus [8] was determined as 7%; with Rattus norvegicus [9], 3.53 mm; in the data set with Rattus norvegicus [10], 3.92 mm. Further, the UI in data set [11] and in data set [12] was 0 each time. Also, the concentration for half-maximal inhibition (IC50) in data set [1] was found to be 750 nM.
With `COc1ccccc1/C=C/C1=NNC(=O)CC1`, in data set [1], the IC50 came out at 270 nM.
The same measure, in the same setting: under `COc1ccccc1/C=C/C1=NN(c2ccccc2)C(=O)CC1` stands 390 nM.
For `COc1ccccc1/C=C/c1ccc(=O)n(-c2ccc(F)cc2)n1`, the Activity was found to be 10.5% in the data set on Rattus norvegicus [2]; 3.85 mm in the data set with Rattus norvegicus [3]; 8% with Rattus norvegicus [4]; 3.93 mm in the data set on Rattus norvegicus [5]; 9.4% with Rattus norvegicus [6]; 3.88 mm with Rattus norvegicus [7]. The Activity stood at 7.2% in the data set with Rattus norvegicus [8], 3.59 mm in the data set on Rattus norvegicus [9] and 3.97 mm in the data set on Rattus norvegicus [10]. The UI in [11] and in data set [12] was 0 in each case. For the same molecule, the concentration for half-maximal inhibition (IC50) in data set [1] turned out to be 700 nM.
Turning to `Cc1cccc(/C=C/C2=NNC(=O)CC2)c1`, the Activity result in data set [13] was “Toxic”; with Rattus norvegicus [2], 13.6%; in the data set with Rattus norvegicus [3], 3.8 mm; with Rattus norvegicus [4] it was 10.2%; in the data set with Rattus norvegicus [5], 3.92 mm; in the data set with Rattus norvegicus [6], 11.6%. The Activity in the data set on Rattus norvegicus [7] is on record as 3.84 mm; in the data set on Rattus norvegicus [8], 8.2%; in the data set with Rattus norvegicus [9], 3.51 mm; in the data set with Rattus norvegicus [10] it was 3.99 mm. In addition, the UI is recorded as 0.4 in data set [11] and 0.2 in data set [12]. Also, the 50% inhibitory concentration (IC50) in data set [1] was 450 nM.
As for `Cc1cccc(/C=C/c2ccc(=O)[nH]n2)c1`, the Activity amounted to 11.5% with Rattus norvegicus [2]; 3.82 mm in the data set on Rattus norvegicus [3]; 8.1% in the data set with Rattus norvegicus [4]; 3.86 mm with Rattus norvegicus [5]; 8.7% in the data set on Rattus norvegicus [6]; 3.84 mm with Rattus norvegicus [7]. For the same molecule, the Activity in the data set with Rattus norvegicus [8] is on record as 7.6%; in the data set with Rattus norvegicus [9], 3.55 mm; with Rattus norvegicus [10], 3.96 mm. In addition, the UI in data set [11] and in [12] was 0 in each case. Further, the IC50 in [1] was determined as 370 nM.
